Screening results: PubChem BioAssay, several laboratories
VIM-2 inhibitor – inhibitors of Pseudomonas aeruginosa VIM-2 metallo-beta-lactamase. AID 1527. inhibition, % at 5.6 µM. purified VIM-2, nitrocefin hydrolysis, epi-absorbance fluorescence. 0.89% of 290,000 active;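 active means inhibition above the mean of all tested compounds plus 3 SD, cutoff set per screening run, cut at about 7.5% in these data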;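 further: red hydrolysis product quenches plate fluorescence so inhibitors raise well fluorescence; 0% = enzyme with DMSO and 100% = DMSO without enzyme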
IMP-1 inhibitor – inhibitors of Pseudomonas aeruginosa IMP-1 metallo-beta-lactamase. inhibition, % at 5.6 µM. 0.45% of 290,000 active. purified IMP-1, nitrocefin hydrolysis, epi-absorbance fluorescence;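 active means inhibition above the mean plus 3 SD of all compounds in the same screening run, cut at about 4.5% in these data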;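 further: 0% = IMP-1 with DMSO and 100% = DMSO wells lacking enzyme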
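System: Purified recombinant IMP-1 metallo-beta-lactamase enzyme | Measured by: Fluorescence quenching readout, ex 480/em 530 nm | Replication: Singlicate | Incubation: 15 min preincubation plus 25 min reaction at 25 °C | Evaluation: Percent inhibition from optical density relative to buffer-blank wells | Benchmarks: DMSO with and without IMP-1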
GLD-1 RNA inh – GLD-1-TGE RNA interaction inhibition (C. elegans); 0.44% of 320,000 active; inhibition, % at 5.96 µM; purified GLD-1 + fluorescein TGE RNA, fluorescence polarization; Q17339;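 active means percent inhibition above a per-plate cutoff, the plate mean of test compounds plus 3 SD, cut at about 30% in these data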;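 further: 0% = DMSO wells with GLD-1 and probe and 100% = wells lacking GLD-1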
Target sequence (Q17339 whole entry, looked up): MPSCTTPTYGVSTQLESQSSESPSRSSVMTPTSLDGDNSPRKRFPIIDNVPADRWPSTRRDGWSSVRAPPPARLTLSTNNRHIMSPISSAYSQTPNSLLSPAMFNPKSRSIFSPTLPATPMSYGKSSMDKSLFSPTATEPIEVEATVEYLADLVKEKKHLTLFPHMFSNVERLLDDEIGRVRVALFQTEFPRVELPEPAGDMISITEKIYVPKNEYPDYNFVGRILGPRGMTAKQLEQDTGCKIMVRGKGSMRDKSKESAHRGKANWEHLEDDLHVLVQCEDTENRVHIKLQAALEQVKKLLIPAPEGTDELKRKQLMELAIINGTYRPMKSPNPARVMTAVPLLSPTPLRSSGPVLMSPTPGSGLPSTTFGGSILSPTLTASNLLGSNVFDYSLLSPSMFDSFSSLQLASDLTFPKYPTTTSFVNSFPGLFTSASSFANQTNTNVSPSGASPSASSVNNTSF
MEX-5 binding – C. elegans MEX-5 TCR-2 RNA binding activity | Q9XUB2 | MEX-5/FITC-TCR2 RNA binding, fluorescence polarization; active compounds read low | activity score (negative = inhibition of binding), % at 10 µM | 0.38% of 300,000 active;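 active means inhibition past about -25% in most replicates, and total fluorescence under double the plate's negative control median, limit read from the data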;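 further: 0% = DMSO and -100% = 5 µM competing unlabeled TCR2 RNA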
BCLXL inh – Bcl-xL (human) inhibition; AID 2129; inhibition, % at 10.9 µM; GST-Bcl-xL / FITC-Bim BH3 peptide fluorescence polarization; 0.7% of 320,000 active;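 active means inhibition above the mean of all tested compounds plus 3 SD, cutoff set per campaign, cut at about 30% in these data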;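 further: 0% = DMSO wells and 100% = unlabeled Bim-BH3 peptide competitor; inhibitors lower millipolarization by displacing the labeled peptide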
EBV gp42 inh – inhibitors of Epstein-Barr virus glycoprotein 42; Q1HVG2; Fluorescence polarization binding assay, mP read-out; inhibition, % (tested at 21.74 µM); 0.42% of 220,000 active; AID 1085; in the data active means inhibition above about 50%
Target sequence (Q1HVG2 whole entry, looked up): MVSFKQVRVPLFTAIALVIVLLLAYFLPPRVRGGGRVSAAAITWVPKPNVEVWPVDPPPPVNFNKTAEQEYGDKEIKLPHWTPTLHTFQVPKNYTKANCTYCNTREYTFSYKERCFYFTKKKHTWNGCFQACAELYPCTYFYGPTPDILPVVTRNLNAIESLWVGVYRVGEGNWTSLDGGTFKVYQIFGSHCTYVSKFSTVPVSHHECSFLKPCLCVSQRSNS
An asterisk follows results filed as active; . = no result shown; + = active, no number. Sampled rows, rich in hits. Any-hit rate of the full collection: about 2.2%.

SMILES | VIM-2 inhibitor | IMP-1 inhibitor | GLD-1 RNA inh | MEX-5 binding | BCLXL inh | EBV gp42 inh
Fc1ccc(C2=CC(c3ccc(Br)o3)n3ncnc3N2)cc1 (stereo not drawn) | -4.7 | -1.6 | 163.4* | . | 179.9* | 62.2*
O=C(CNC(=O)c1sc2ccccc2c1Cl)NCc1cccc(C(F)(F)F)c1 | . | . | 1.9 | -1.0 | 6.5 | .
CN1CCN(C(=O)c2cnn3c(C(F)(F)F)cc(-c4cccs4)nc23)CC1 | 8.6* | -4.0 | 1.8 | 0.5 | -2.9 | -15.3
CCCC(=O)Nc1ccc2c(c1)nc1n2CCN(CCOC)C1 | -1.5 | -2.5 | . | -3.6 | . | .
CC(=O)N1CCCc2cc(S(=O)(=O)CCC(=O)Nc3cccc(C)c3C)ccc21 | -1.3 | -1.4 | 2.4 | -0.6 | 3.0 | .
O=C(CN1C(=O)c2ccccc2C1=O)Nc1cc(C(=O)O)cc(C(=O)O)c1 | -1.0 | -0.5 | 63.8* | -0.7 | 6.5 | .
O=C(c1ccco1)N1CCN(C(=O)c2cc(-c3ccccn3)nc3ccc(Cl)cc23)CC1 | -4.7 | -3.8 | 9.4 | -12.3 | 40.4* | 23.4
Cc1nc2ccccc2c(=O)n1CCc1ccccc1 | -2.8 | -1.7 | 7.0 | 1.3 | 2.7 | .
COc1cc(-c2csc(C)n2)ccc1O | -1.6 | -3.1 | 13.5 | 1.3 | 1.2 | 0.1
CCOc1cc(N2CCOCC2)c(OCC)cc1NC(=O)CN1C(=O)NC2(CCCCC2)C1=O | . | . | 3.1 | . | -6.7 | .
CC(C)(C)c1ccc(C2=CC(c3ccccc3F)n3ncnc3N2)cc1 (stereo not drawn) | . | . | 10.2 | -1.6 | 5.9 | .
O=C1c2cccc3cccc(c23)C(=O)C1(O)O | . | . | 6.4 | -58.7* | 11.0 | .
Cn1cc(/C=C2\SC(=S)N(N3CCOCC3)C2=O)c2ccccc21 | -1.6 | 4.8* | -0.6 | 0.1 | 7.4 | 39.1
COc1cc(-c2ccc(Nc3ccccc3C(=O)O)c(OC)c2)ccc1Nc1ccccc1C(=O)O | 0.0 | -2.8 | . | . | . | 69.5*
C=CCn1c(C)cc(C(=O)COC(=O)COc2ccccc2C#N)c1C | -1.9 | -2.3 | 0.1 | -0.6 | 2.9 | 90.0*
O=C(CCCN1C(=O)/C(=C/c2cccs2)SC1=S)Nc1ccc(O)c(C(=O)O)c1 | 9.7* | -0.1 | . | . | . | -3.0
Oc1ccc(/C=N/n2c(-c3ccco3)csc2=Nc2cccnc2)c(O)c1 | -3.0 | -1.7 | 3.7 | -0.3 | 8.5 | 12.6
CC1=CC(=C(C#N)c2nc3ccccc3s2)C=C(C)N1Cc1ccco1 | -1.2 | -0.7 | 4.0 | -2.7 | 1.0 | 157.4*
COc1cc(C2CC(C(F)(F)F)n3ncc(C(=O)O)c3N2)cc(OC)c1OC (stereo not drawn) | -3.1 | -3.7 | 2.1 | 1.3 | 1.5 | 173.2*
CC(=O)Nc1ccc(-c2sc(Nc3cccc4ccccc34)n[n+]2-c2ccccc2)cc1 | -0.6 | -1.6 | -3.4 | -0.6 | 0.9 | .
CC1OC2(C)OC(=N)C1(C#N)C(C#N)(C#N)C2c1ccccc1 (stereo not drawn) | -2.9 | -3.1 | 66.0* | -18.0 | 55.3* | -4.1
CCN(CC)c1ccc2nc3c4ccccc4c(=O)cc-3oc2c1 | 6.9 | 0.4 | . | 0.6 | . | .
O=c1[nH]c(S)c(/C=C2\C=Nc3ccccc32)s1 | -2.6 | -4.2 | 45.2* | -6.7 | 76.7* | 62.7*
C=CCOCCN1C(=O)C2C(c3ccccc3)C=CC(c3ccccc3)C2C1=O (stereo not drawn) | -0.1 | 15.1* | 9.5 | 2.9 | 8.2 | -1.8
CCN(CC)CCCNC(=O)CCC(=O)NNc1nc2ccccc2c2nc(C)nn12 | -1.1 | -3.5 | 0.9 | -54.1* | 6.0 | -5.7
SMILES | VIM-2 inhibitor | IMP-1 inhibitor | GLD-1 RNA inh | MEX-5 binding | BCLXL inh | EBV gp42 inh
Cc1cc2[nH]c(=O)c(=O)[nH]c2cc1S(=O)(=O)N1CCC(C)CC1 | -1.2 | -3.0 | 6.2 | -2.9 | -1.9 | .
O=c1c2ccccc2oc2ccc(C#CC3(O)CCCCC3)cc12 | . | . | 1.3 | -3.4 | 4.1 | .
CN(C)CCSc1nnc2[nH]c3ccccc3c2n1 | 10.2* | -0.6 | 5.0 | -5.4 | 3.5 | -25.1
COCCn1c(SCC(=O)c2c(N)n(C3CC3)c(=O)[nH]c2=O)nnc1-c1cccc(C)c1 | . | . | 4.5 | . | -9.0 | .
CC(Oc1ccc2c3c(c(=O)oc2c1)CCC3)C(=O)NCc1cccnc1 (stereo not drawn) | 9.6* | -1.6 | 2.2 | -0.2 | 3.4 | .
CN(C)CCOC(=O)NC12CC3CC(CC(C3)C1)C2 | 0.0 | -1.8 | -1.8 | 0.0 | 5.7 | -4.1
CCN1c2ccccc2N(C)C1(C)c1ccccc1 (stereo not drawn) | -0.8 | -2.2 | 65.8* | . | 88.0* | 34.4
Nc1nc(=S)c2ncn([C@@H]3O[C@H](CO)[C@@H](O)[C@H]3O)c2[nH]1 | . | . | 3.5 | . | 7.0 | .
O=C(CCSc1ccccc1)Nc1ccc(S(=O)(=O)N2CCOCC2)cc1 | -0.5 | 46.6* | 7.7 | -0.1 | 2.5 | -11.6
Cc1cc(C(=O)COC(=O)c2ccc(O)cc2O)c(C)n1C(C)C | . | . | 2.4 | . | 0.3 | .
Cc1ccccc1C(=O)NCC(=O)OCCCOC(=O)CNC(=O)c1ccccc1C | . | . | 6.6 | 2.2 | -2.1 | .
COc1ccc(S(=O)(=O)Nc2ccc3c(c2)C(=O)N([C@H](C)CO)C[C@H](C)[C@@H](CN(C)C(=O)NC2CCCCC2)O3)cc1 | . | . | -0.1 | . | . | .
NC(=S)N=Nc1ccc(NN=C(N)N)cc1 | -1.2 | -3.5 | -1.5 | -53.3* | 13.0 | .
COc1ccc(-c2nnc3ccc(SC)nn23)cc1 | 8.2* | -3.8 | 0.1 | 2.5 | 11.3 | -12.8
Cc1ccnc(NC(=O)c2ccc(Cl)s2)c1 | -1.3 | -2.2 | 6.0 | -0.2 | 4.9 | .
COc1ccc(Cl)cc1CN1CCN(c2nc(C)cc(C)c2C#N)CC1 | 1.5 | -2.5 | 14.0 | -18.2 | 78.0* | 49.4
O=C(NC1CCCC1)c1cc(S(=O)(=O)N2CCCC2)ccc1Cl | 0.7 | -0.5 | 6.4 | 2.0 | -3.7 | .
COc1ccc(/C=C2\SC(=S)N(CCCC(=O)Nc3ccccn3)C2=O)cc1OC | 1.4 | -2.4 | -7.2 | -21.0 | 23.3 | 75.9*
CC(=O)Nc1ccc(Nc2c3c4c(cccc4n(C)c2=O)C(=O)c2ccccc2-3)cc1 | -1.4 | 0.0 | 169.0* | -2.3 | + | 140.5*
O=S(=O)(c1ccc(F)c(F)c1)N1CCC2(CC1)OCCO2 | -1.2 | -1.8 | -0.9 | 0.1 | 3.7 | .
O=c1cc(CSc2nnc3ccccn23)c2c(ccc3ccccc32)o1 | 4.7 | -2.9 | 65.7* | -1.0 | 75.9* | -3.3
Cc1cc(Nc2cc(F)ccc2C)n2nc(C)nc2n1 | 5.5 | 0.2 | 1.4 | -0.8 | -1.1 | -21.6
On1c(-c2ccccc2)nc2ccc(Cl)cc21 | -5.1 | 5.2* | 0.4 | -1.8 | 3.3 | -12.1
CC(C)OCCCNC(=O)c1ccccc1NC(=O)C1=CSCCO1 | -1.6 | -0.3 | 5.0 | 1.2 | 3.7 | .
CCCCn1c(=O)[nH]c(=O)c2c1nc(-c1ccccc1OC(F)F)n2C | -2.4 | -2.6 | 2.0 | 0.8 | -9.2 | .
